# Experimental data from ChEMBL document CHEMBL1122682, “Synthesis of potent heptapeptide analogues of cholecystokinin” (1984).
# *1 amine or outer side, *2 acyl side, *3 side chain or, on linkers, in order; H or OH if unused. Where a SMILES comes first, the peptide text is derived from it. [ ]: non-standard residue; d: D form. X1 = O=C([C@@H]1C[C@@H](OS(=O)(=O)O)CN1[*:1])[*:2]; Thr(SO3H) = C[C@@H](OS(=O)(=O)O)[C@H](N)C(=O)O; sY = N[C@@H](Cc1ccc(OS(=O)(=O)O)cc1)C(=O)O
# Legend:
# Format in all cases: functional
# Rattus norvegicus = experiment: Compound was evaluated for (in vivo) gastrin like activity measured on perfused rat stomach after intravenous administration
# Outline: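 Male Wistar rats (~250 g), perfused stomach; peptides given iv in physiological saline at 10, 20, 40, 80, 160 and 320 ng; secreted HCl measured by conductometric titration. Pentagastrin standard at 10–80 ng, taken as 100%. Relative potency expressed as a percentage; 10 animals per compound; detection limit 1–2% of pentagastrin.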
# Mus musculus [1] = experiment: Anticonvulsive activity against picrotoxin-induced (6 mg/kg sc) convulsions in mice, time of death
# Outline: (§1)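 Male CFLP mice (25–35 g), 10 per group. Peptides in physiological saline given ip at 0.8 μmol/kg (1 mg/kg for CCK-8) 10 min before picrotoxin 6 mg/kg sc. Latency to first tonic seizure and time of death recorded over 60 min; a score of 60 is given if neither occurs. Percentage prolongation of mean saline-control latency is expressed relative to CCK-8. Student's t test vs saline controls.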
# Oryctolagus cuniculus = species on record: Oryctolagus cuniculus; experiment: Compound was evaluated for cholecystokinin activity measured in isolated rabbit gallbladder strips (in vitro)
# Outline: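 Tension changes recorded with a force-displacement transducer. Dose-response curves were run for CCK-8 and each analogue, with five determinations per compound. ED50 and maximal response came from direct observation and a Dowd-Riggs linear transformation. Activity is relative to CCK-8 (100%), reported as mean ± SEM.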
# Mus musculus [2] = experiment: Anticonvulsive potency against picrotoxin induced (6 mg/kg sc) convulsions in mice, first tonic seizure; outline: as §1
Molecule,Activity (Rattus norvegicus),Activity (Mus musculus [1]),Activity (Oryctolagus cuniculus),Activity (Mus musculus [2])
CSCC[C@H](NC(=O)[C@H](Cc1ccc(OS(=O)(=O)[O-])cc1)NC(C)=O)C(=O)NCC(=O)N[C@@H](Cc1c[nH]c2ccccc12)C(=O)N[C@H](CCSC)C(=O)N[C@@H](CC(=O)O)C(=O)N[C@@H](Cc1ccccc1)C(N)=O.[Na+],0%,0%,0.6%,21%
H-GWMDF-NH2,100%,38%,0%,62%
CSCC[C@H](NC(=O)[C@H](Cc1ccc(OS(=O)(=O)[O-])cc1)NC(C)=O)C(=O)NCC(=O)N[C@@H](Cc1c[nH]c2ccccc12)C(=O)N[C@@H](CCSC)C(=O)N1C[C@H](OS(=O)(=O)[O-])C[C@H]1C(=O)N[C@@H](Cc1ccccc1)C(N)=O.[Na+].[Na+] (Ac-[sY]MGWM[X1]F-NH2),0%,121%,300%,79%
CSCC[C@H](NC(=O)[C@H](Cc1ccc(OS(=O)(=O)[O-])cc1)NC(C)=O)C(=O)NCC(=O)N[C@@H](Cc1c[nH]c2ccccc12)C(=O)N[C@@H](CCSC)C(=O)N[C@H](C(=O)N[C@@H](Cc1ccccc1)C(N)=O)[C@@H](C)OS(=O)(=O)[O-].[Na+].[Na+] (Ac-[sY]MGWM[Thr(SO3H)]F-NH2),0%,115%,166%,146%
CSCC[C@H](NC(=O)[C@H](Cc1ccc(OS(=O)(=O)O)cc1)NC(=O)[C@@H](N)CC(=O)O)C(=O)NCC(=O)N[C@@H](Cc1c[nH]c2ccccc12)C(=O)N[C@@H](CCSC)C(=O)N[C@@H](CC(=O)O)C(=O)N[C@@H](Cc1ccccc1)C(N)=O [SINCALIDE],0%,100%,100%,100%
CSCC[C@H](NC(=O)[C@H](Cc1ccc(O)cc1)NC(C)=O)C(=O)NCC(=O)N[C@@H](Cc1c[nH]c2ccccc12)C(=O)N[C@@H](CCSC)C(=O)N[C@@H](COS(=O)(=O)[O-])C(=O)N[C@@H](Cc1ccccc1)C(N)=O.[Na+],40%,–,0.3%,–
CSCC[C@H](NC(=O)[C@H](Cc1ccc(O)cc1)NC(C)=O)C(=O)NCC(=O)N[C@@H](Cc1c[nH]c2ccccc12)C(=O)N[C@@H](CCSC)C(=O)N1C[C@H](OS(=O)(=O)[O-])C[C@H]1C(=O)N[C@@H](Cc1ccccc1)C(N)=O.[Na+] (Ac-YMGWM[X1]F-NH2),0%,–,0.3%,–
CSCC[C@H](NC(=O)[C@H](Cc1ccc(OS(=O)(=O)[O-])cc1)NC(C)=O)C(=O)NCC(=O)N[C@@H](Cc1c[nH]c2ccccc12)C(=O)N[C@@H](CCSC)C(=O)N[C@@H](COS(=O)(=O)[O-])C(=O)N[C@@H](Cc1ccccc1)C(N)=O.[Na+].[Na+],0%,121%,190%,66%
CSCC[C@H](NC(=O)[C@H](Cc1ccc(O)cc1)NC(C)=O)C(=O)NCC(=O)N[C@@H](Cc1c[nH]c2ccccc12)C(=O)N[C@@H](CCSC)C(=O)N[C@H](C(=O)N[C@@H](Cc1ccccc1)C(N)=O)[C@@H](C)OS(=O)(=O)[O-].[Na+] (Ac-YMGWM[Thr(SO3H)]F-NH2),25%,–,0.2%,–
CSCC[C@H](NC(=O)[C@H](Cc1c[nH]c2ccccc12)NC(=O)[C@@H](C)NC(=O)[C@H](CCSC)NC(=O)[C@H](Cc1ccc(OS(=O)(=O)[O-])cc1)NC(C)=O)C(=O)N[C@@H](CC(=O)O)C(=O)N[C@@H](Cc1ccccc1)C(N)=O.[Na+],0%,115%,40%,100%
CSCC[C@H](NC(=O)[C@H](Cc1ccc(OS(=O)(=O)[O-])cc1)NC(C)=O)C(=O)NCC(=O)N[C@H](Cc1c[nH]c2ccccc12)C(=O)N[C@@H](CCSC)C(=O)N[C@@H](CC(=O)O)C(=O)N[C@@H](Cc1ccccc1)C(N)=O.[Na+],0%,45%,0.7%,65%
